From PubChem BioAssay
RanGTP-Imp inh – disruptors of Ran-importin-beta complex formation – biochemical, FRET, CFP-Ran, YFP-importin-beta, homogeneous, primary screen; cell-free CFP-Ran/YFP-importin-beta FRET ratio; inhibition, % (test concentration not listed); 300,000 tested, 1.1% active; AID 2216;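 active means more than half of the replicate wells show a fall in the fluorescence ratio signal beyond about 16%, limit read from the data, passing the limit was not always enough; inconclusive means exactly half of the replicate wells pass the set limit; inactive means fewer than half of replicates pass the limit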;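 further: 0% = DMSO wells and 100% = Ran loaded with GDP instead of GTP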
Hck-Nef inh – inhibitors of human Hck kinase activated by Nef | P08631 | Recombinant Hck-YEEI plus Nef, Z-Lyte FRET kinase assay | inhibition, % at 20 µM | 220,000 tested, 0.68% active;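 active means Hck-Nef kinase inhibition above about 50%, limit read from the data; inactive means inhibition below that limit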;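 further: 0% = DMSO with Hck plus Nef and 100% = Hck alone without Nef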
Target sequence (P08631 whole entry, looked up): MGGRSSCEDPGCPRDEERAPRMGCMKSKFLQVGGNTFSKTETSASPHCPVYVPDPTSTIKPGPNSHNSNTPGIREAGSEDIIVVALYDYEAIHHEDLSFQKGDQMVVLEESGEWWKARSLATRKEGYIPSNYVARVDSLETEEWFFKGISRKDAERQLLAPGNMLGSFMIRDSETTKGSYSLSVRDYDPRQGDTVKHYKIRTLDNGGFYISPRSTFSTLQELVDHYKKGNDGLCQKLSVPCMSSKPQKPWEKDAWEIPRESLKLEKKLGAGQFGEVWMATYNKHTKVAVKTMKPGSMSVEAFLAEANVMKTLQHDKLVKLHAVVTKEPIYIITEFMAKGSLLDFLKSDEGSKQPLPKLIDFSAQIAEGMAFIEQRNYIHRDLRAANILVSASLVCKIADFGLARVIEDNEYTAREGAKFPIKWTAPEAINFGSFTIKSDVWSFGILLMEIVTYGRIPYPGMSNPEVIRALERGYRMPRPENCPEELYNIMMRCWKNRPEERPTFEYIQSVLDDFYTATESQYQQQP
Runt-CBFb FRET – inhibitors of human RUNX1 Runt domain binding to CBFb | 220,000 tested, 0.46% active | Cerulean-Runt/Venus-CBFb FRET ratio 530/480, 1 h | inhibition, % at 20 µM | Q01196+Q13951;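 active means inhibition over about 50% at 20 µM in the single-dose screen, limit read from the data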;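 further: 0% = DMSO wells and 100% = excess unlabeled CBFb competitor control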
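test system = Cerulean-Runt domain fusion protein, energy donor | probe or stimulus = Venus-CBFb binding partner, 100 nM | incubation = two 1 h room-temperature incubations shielded from light | detection = fluorescence energy transfer, 422 nm excitation, 530/480 nm emission | measure = loss of energy transfer signal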
Runt-SMMHC FRET – Runt domain-CBFb-SMMHC interaction inhibition | Cerulean-Runt/Venus-CBFb-SMMHC FRET ratio 530/480, 1 h | inhibition, % at 20 µM | 220,000 tested, 0.74% active;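 active means mean inhibition across duplicate retests at 20 µM reaching about 50%, limit read from the data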;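 further: 0% = DMSO wells and 100% = wells with excess untagged CBFb-SMMHC; inhibitors lower the FRET ratio by blocking Runt binding to CBFb-SMMHC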
TbHK1 inh – T. brucei hexokinase 1 inhibition; recombinant TbHK1, G6PDH-coupled NADH A340; AID 1430; inhibition, % at 10 µM; 220,000 tested, 0.11% active;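 active means inhibition of 50% or more in the single-dose primary screen; inactive means inhibition below 50%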
G6PDH ctr – inhibits Leuconostoc G6PDH, counter-screen for TbHK1 inhibitors | inhibition, % at 10 µM | purified G6PDH, NADH absorbance, 1 h | AID 2516 | shares compounds with TbHK1 inh | 210 tested, 7% active;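 active means at least 50% inhibition in the glucose-6-phosphate dehydrogenase coupled counterscreen; inconclusive means no clear call, values can overlap the other calls; inactive means inhibition below 50%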
TbHK1 confirm – confirmation of Trypanosoma brucei hexokinase 1 inhibitors | inhibition, % at 10 µM | 210 tested, 10% active | shares compounds with TbHK1 inh | recombinant TbHK1, G6PDH-coupled NADH A340 absorbance;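 active means inhibition of at least 50% in both of the two screening runs; inconclusive means at least 50% in one run, below 50% in the other; inactive means inhibition below 50% in both runs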;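 further: 0% and 100% set by the maximum and minimum signal control wells on each plate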
Runt-CBFb TRFRET – disrupts human RUNX1 Runt domain binding to CBFb | TR-FRET RUNX1 Runt domain-CBFb binding | shares compounds with Runt-CBFb FRET | inhibition, % at 20 µM | 480 tested, 20% active; in the data active means inhibition above about 40%
Hck Nef conf – confirmation of Hck-Nef kinase inhibitors; shares compounds with Hck-Nef inh; Recombinant Hck-YEEI:Nef, Z-Lyte FRET kinase assay; calls only at 10 µM; 1,300 tested, 28% active; AID 463188;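 active means average inhibition of at least 50%, with Z-scores no higher than 3 in both the phospho-tyrosine peptide and fluorescence counterscreens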
Active calls of the source: *; ? = inconclusive; / = not tested or not shown; + = active, no number. Hits are enriched below; roughly 1.9% of the tested compounds scored in any of these assays.

SMILES | RanGTP-Imp inh | Hck-Nef inh | Runt-CBFb FRET | Runt-SMMHC FRET | TbHK1 inh | Runt-CBFb TRFRET | others
O=C(NCc1cccc(F)c1)C1CCN(C(=O)c2sccc2-n2cccc2)CC1 | -1.7 | 3.0 | -0.9 | -1.4 | -9.3 | /
O=C1CSC(=S)N1/N=C/c1ccc(O)c(O)c1O | 9.6 | 79.4* | 38.9 | 42.6 | 50.3* | / | G6PDH ctr=-48.6;TbHK1 confirm=34.6;Hck Nef conf=+
COc1ccccc1Cn1c(SCC(N)=O)nc2c(oc3ccccc32)c1=O | / | 19.0 | -0.8 | -1.0 | -3.0 | /
CC(=O)N(c1ccc2oc(=O)sc2c1)S(=O)(=O)c1ccccc1 | -0.5 | 8.2 | 60.4* | 38.1 | 2.8 | 17.1
CC(C)CCOC(=O)C[N+](C)(C)CCOC1CC2CCC1(C)C2(C)C (stereo not drawn) | 1.0 | -0.2 | -3.2 | -2.0 | 9.8 | /
COC(=O)C1C(c2ccccc2)C(C(=O)N2CCN(C)CC2)C1c1ccccc1 (stereo not drawn) | 5.8 | 3.3 | -2.0 | 5.9 | 53.3* | / | G6PDH ctr=-9.8;TbHK1 confirm=-13.8
Cc1ccc(C2OC34CCCCCC3C(C#N)(C(=N)O4)C2(C#N)C#N)cc1 (stereo not drawn) | 33.6* | -1.2 | 52.4* | 99.0* | -2.7 | 30.5
O=c1c(O)cccc2cc(O)c(O)c(O)c12 | ? | 65.4* | 23.5 | -3.7 | 69.7* | / | G6PDH ctr=-8.4;TbHK1 confirm=?;Hck Nef conf=+
S=c1nccc(-c2ccc(Cl)cc2)[nH]1 | -2.2 | -48.7 | 55.7* | 12.1 | -5.9 | 41.2*
CC12CCC(=O)C=C1CCC1C2C(O)CC2(C)C1CCC2(O)C(=O)CO (stereo not drawn) | 1.2 | / | / | / | / | /
CCOC(=O)c1[nH]nc(-c2cc(CC)c(O)cc2O)c1-c1cscn1 | -1.8 | 2.3 | 60.7* | 0.3 | 0.8 | 3.4
c1ccc2[nH]c(CSc3nnc(-c4ccncc4)o3)nc2c1 | 6.0 | -1.7 | -0.8 | -3.4 | 2.9 | /
C#CCOCCOCCOCCNc1nc(N2CCN(C(=O)C(Cc3cc4ccccc4[nH]3)n3cc(C(N)Cc4ccc(O)cc4)nn3)CC2)nc(N2CCN(C(=O)C(Cc3cc4ccccc4[nH]3)n3cc(C(N)Cc4ccc(O)cc4)nn3)CC2)n1 (stereo not drawn) | 1.5 | -172.3 | -4.0 | 0.9 | 53.1* | / | G6PDH ctr=88.3*;TbHK1 confirm=20.1
CSc1cccc(CN2CCCC(CNC(=O)c3ccco3)C2)c1 (stereo not drawn) | 3.9 | / | / | / | / | /
O=C(O)C(Cc1ccccc1)N1C(=O)/C(=C/C=C/c2ccco2)SC1=S (stereo not drawn) | -3.3 | 91.8* | 21.6 | -23.1 | 51.0* | / | G6PDH ctr=-71.3;TbHK1 confirm=39.8;Hck Nef conf=+
Cc1ccc2cc(S(=O)(=O)NCCC(=O)O)ccc2c1 | ? | 0.8 | 4.1 | 2.9 | -1.9 | /
O=C(Cn1c(=O)oc2ccccc21)Nc1n[nH]c(=S)s1 | 0.4 | -64.9 | 54.5* | 22.2 | -13.2 | 63.0*
Cc1ccc(CC(=O)Nc2nncs2)cc1 | 3.7 | -0.3 | -2.0 | -1.1 | 5.5 | /
CSc1nc2n(n1)C(c1cc(Br)ccc1F)C(C(=O)N(C)C)=C(C)N2 (stereo not drawn) | 2.7 | 5.4 | -0.6 | -5.1 | 63.1* | / | G6PDH ctr=-6.5;TbHK1 confirm=-6.7
COc1cc(C=C2C(=O)c3ccccc3C2=O)cc(OC)c1OC | -1.9 | 22.5 | -6.2 | -3.7 | 10.5 | /
Fc1cccc(C[n+]2csc3ccccc32)c1 | 5.2 | -1.6 | 55.6* | 70.5 | 20.5 | -9.6
O=C1CC(N2CCC(O)(c3ccc(Cl)cc3)CC2)C(=O)N1Cc1ccc(N2CCCC2=O)cc1 (stereo not drawn) | 2.3 | 6.1 | 66.3* | -3.0 | 0.1 | -13.0
CCN1CCN(c2nc3c(C)cccn3c(=O)c2/C=C(\C#N)C(=O)NC)CC1 | -58.0 | / | / | / | / | /
Cc1[nH]c2ccccc2c1C(=O)C(=O)N1CCN(c2ccccc2F)CC1 | 1.9 | / | / | / | / | /
Cc1ccc(SCC(=O)Nc2ccc(N3CCOCC3)cc2)c(C)c1 | 2.8 | -2.8 | -0.5 | -3.4 | -1.6 | /
SMILES | RanGTP-Imp inh | Hck-Nef inh | Runt-CBFb FRET | Runt-SMMHC FRET | TbHK1 inh | Runt-CBFb TRFRET | others
CCN(C(=O)c1cc2c(=O)n3cccc(C)c3nc2n1CCCOC)C1CCCCC1 | 6.7 | / | / | / | / | /
CCCc1cc2c(=O)c(-c3cscn3)c(C(=O)OCC)oc2cc1O | ? | 14.4 | -0.2 | -2.8 | -3.4 | /
O=C(Nc1c[nH]c(=O)[nH]c1=O)c1ccc2c(c1)C(=O)N(c1cccc([N+](=O)[O-])c1)C2=O | 7.3 | 93.6* | -2.4 | -8.2 | 56.0* | / | G6PDH ctr=83.6*;TbHK1 confirm=69.5*;Hck Nef conf=+
Cc1ccccc1N=Cc1cc2c(cc1O)OC(N)=C(C#N)C2c1ccccc1 (stereo not drawn) | 30.4* | 5.8 | 71.1* | 108.8* | -20.1 | 0.2
CN1CCN(C(=S)C(=O)Nc2ccc(Br)cc2)CC1 | -5.1 | -44.7 | 54.9* | 28.4 | -3.5 | 14.2
COc1ccccc1C(=O)NCCC(=O)N(C)CC(=O)Nc1ccc(N2CCOCC2)cc1 | -1.5 | / | / | / | / | /
Oc1ccc(N=Cc2ccc(-c3cccs3)s2)cc1 | 28.3* | 1.4 | 69.2* | / | -11.3 | 49.9*
O=C(NCc1ccc(Cl)cc1)c1ccc2c(=O)n(CC3CCCO3)c(=S)[nH]c2c1 (stereo not drawn) | -1.1 | / | / | / | / | /
COCCOC(=O)c1c(NC(=O)CN2CCc3ccccc32)sc(C(N)=O)c1C | 0.7 | 7.9 | -0.7 | 1.7 | -10.6 | /
S=c1[nH]c(-c2ccc(Cl)cc2)cs1 | 3.5 | 13.0 | 50.4* | 34.8 | -0.2 | 8.6
COc1ccc(N/C(C)=C/C(=S)Nc2ccccc2)cc1 | 0.1 | 3.8 | 2.4 | 0.1 | -14.0 | /
COc1ccc(S(=O)(=O)N(C(=O)C(C)C)c2ccc3oc(=O)sc3c2)cc1 | 0.2 | 2.0 | 53.1* | 55.9* | -0.4 | 4.4
O=C1NC(=S)N/C1=C/c1ccc2c(c1)OCO2 | 3.8 | / | / | / | / | /
CCOC(=O)c1cnc2ccc(C(=O)OC)cc2c1Nc1ccc(C(=O)O)cc1 | 0.6 | 20.0 | 0.4 | 2.4 | -2.9 | /
CCCCc1ccc(/C=C2/C(=O)ON=C2c2ccccc2)s1 | 1.3 | 3.6 | -1.3 | -6.7 | 55.1* | / | G6PDH ctr=-37.4;TbHK1 confirm=54.8*
CC(C)CCNC(=O)NC(=O)COC(=O)CNC(=O)C1CCCCC1 | -0.4 | -2.2 | -3.3 | -5.4 | 1.6 | /
O=c1[nH]c2ccccc2n1Cc1ccccc1 | 0.2 | 2.4 | -0.9 | -1.7 | -4.7 | /
